ChEMBL document CHEMBL3864121, “Development of ebsulfur analogues as potent antibacterials against methicillin-resistant Staphylococcus aureus” (Bioorg Med Chem, 2016)
≈ marks a conversion by molar mass, not a printed value.

Columns and labels:
Format in all cases: functional
Staphylococcus aureus [1] = test: Antibacterial activity against methicillin-sensitive Staphylococcus aureus ATCC 6538 measured after overnight incubation by broth double-dilution method
How it was run: (§1)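 MIC by broth double-dilution in liquid Mueller-Hinton medium. Values are reported in µg/mL.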

Staphylococcus aureus [2] = test: Antibacterial activity against methicillin-sensitive Staphylococcus aureus ATCC 25923 measured after overnight incubation by broth double-dilution method; how it was run: as §1
Staphylococcus aureus [3] = test: Antibacterial activity against methicillin-sensitive Staphylococcus aureus ATCC 29213 measured after overnight incubation by broth double-dilution method; how it was run: as §1
Staphylococcus aureus [4] = test: Antibacterial activity against methicillin-resistant Staphylococcus aureus ATCC 33591 measured after overnight incubation by broth double-dilution method; how it was run: as §1
Staphylococcus aureus [5] = test: Antibacterial activity against methicillin-resistant Staphylococcus aureus 1 measured after overnight incubation by broth double-dilution method; how it was run: as §1
Staphylococcus aureus [6] = test: Antibacterial activity against methicillin-resistant Staphylococcus aureus 2 measured after overnight incubation by broth double-dilution method; how it was run: as §1
Staphylococcus aureus [7] = test: Antibacterial activity against methicillin-resistant Staphylococcus aureus BRS3 measured after overnight incubation by broth double-dilution method; how it was run: as §1
Staphylococcus aureus [8] = test: Antibacterial activity against methicillin-resistant Staphylococcus aureus C1 measured after overnight incubation by broth double-dilution method; how it was run: as §1
Staphylococcus aureus [9] = test: Antibacterial activity against methicillin-resistant Staphylococcus aureus C2 measured after overnight incubation by broth double-dilution method; how it was run: as §1
Staphylococcus aureus [10] = test: Antibacterial activity against methicillin-resistant Staphylococcus aureus C7 measured after overnight incubation by broth double-dilution method; how it was run: as §1
Staphylococcus aureus [11] = test: Antibacterial activity against methicillin-resistant Staphylococcus aureus C14 measured after overnight incubation by broth double-dilution method; how it was run: as §1
Staphylococcus aureus [12] = test: Antibacterial activity against methicillin-resistant Staphylococcus aureus C16 measured after overnight incubation by broth double-dilution method; how it was run: as §1
Staphylococcus aureus [13] = test: Antibacterial activity against methicillin-resistant Staphylococcus aureus C19 measured after overnight incubation by broth double-dilution method; how it was run: as §1
Staphylococcus aureus [14] = test: Antibacterial activity against methicillin-resistant Staphylococcus aureus G1 measured after overnight incubation by broth double-dilution method; how it was run: as §1
Staphylococcus aureus [15] = test: Antibacterial activity against methicillin-resistant Staphylococcus aureus G6 measured after overnight incubation by broth double-dilution method; how it was run: as §1
Staphylococcus aureus [16] = test: Antibacterial activity against methicillin-resistant Staphylococcus aureus G12 measured after overnight incubation by broth double-dilution method; how it was run: as §1
Staphylococcus aureus [17] = test: Antibacterial activity against methicillin-resistant Staphylococcus aureus G14 measured after overnight incubation by broth double-dilution method; how it was run: as §1
Staphylococcus aureus [18] = test: Antibacterial activity against methicillin-resistant Staphylococcus aureus NRS4 measured after overnight incubation by broth double-dilution method; how it was run: as §1
Staphylococcus aureus [19] = test: Antibacterial activity against methicillin-resistant Staphylococcus aureus NRS51 measured after overnight incubation by broth double-dilution method; how it was run: as §1
Staphylococcus aureus [20] = test: Antibacterial activity against methicillin-resistant Staphylococcus aureus NRS77 measured after overnight incubation by broth double-dilution method; how it was run: as §1
Staphylococcus aureus [21] = test: Antibacterial activity against methicillin-resistant Staphylococcus aureus S14 measured after overnight incubation by broth double-dilution method; how it was run: as §1
Staphylococcus aureus [22] = test: Antibacterial activity against methicillin-resistant Staphylococcus aureus S17 measured after overnight incubation by broth double-dilution method; how it was run: as §1
Staphylococcus aureus [23] = test: Antibacterial activity against methicillin-resistant Staphylococcus aureus S22 measured after overnight incubation by broth double-dilution method; how it was run: as §1
Staphylococcus aureus [24] = test: Antibacterial activity against methicillin-resistant Staphylococcus aureus S24 measured after overnight incubation by broth double-dilution method; how it was run: as §1
Staphylococcus aureus [25] = test: Antibacterial activity against methicillin-resistant Staphylococcus aureus USA200 measured after overnight incubation by broth double-dilution method; how it was run: as §1
Staphylococcus aureus [26] = test: Antibacterial activity against methicillin-resistant Staphylococcus aureus USA300 measured after overnight incubation by broth double-dilution method; how it was run: as §1
Staphylococcus aureus [27] = test: Antibacterial activity against methicillin-resistant Staphylococcus aureus USA600 measured after overnight incubation by broth double-dilution method; how it was run: as §1
[28] = tested on: Staphylococcus epidermidis; test: Antibacterial activity against Staphylococcus epidermidis ATCC 35984 measured after overnight incubation by broth double-dilution method; settings: RP62A
How it was run: (§2)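 MIC by broth double-dilution in Mueller-Hinton medium. Re-testing at the time-kill inoculum used 1×10^6 CFU/mL.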

Enterococcus faecalis [29] = test: Antibacterial activity against Enterococcus faecalis ATCC 49533 measured after overnight incubation by broth double-dilution method; how it was run: as §2
Enterococcus faecium = test: Antibacterial activity against Enterococcus faecium BM4105-RF measured after overnight incubation by broth double-dilution method; how it was run: as §1
Enterococcus = test: Antibacterial activity against Vancomycin-resistant Enterococcus measured after overnight incubation by broth double-dilution method; how it was run: as §1
Listeria monocytogenes = test: Antibacterial activity against Listeria monocytogenes ATCC 19115 measured after overnight incubation by broth double-dilution method; how it was run: as §2
[30] = tested on: Mycolicibacterium smegmatis; test: Antibacterial activity against Mycobacterium smegmatis MC2-155 measured after overnight incubation by broth double-dilution method; settings: str. MC2 155; how it was run: as §1
Staphylococcus aureus [31] = test: Antibacterial activity against methicillin-resistant Staphylococcus aureus USA100 measured after overnight incubation by broth double-dilution method; how it was run: as §1
Enterococcus faecalis [32] = test: Antibacterial activity against Enterococcus faecalis ATCC 29212 measured after overnight incubation by broth double-dilution method; how it was run: as §2

## O=c1c2ccccc2sn1-c1ccc(Br)cc1
Staphylococcus aureus [1]
  MIC: 2 µg/mL (≈ 6.53 µM)
Staphylococcus aureus [2]
  MIC: 2 µg/mL (≈ 6.53 µM)
Staphylococcus aureus [3]
  MIC: 2 µg/mL (≈ 6.53 µM)
Staphylococcus aureus [4]
  MIC: 0.5 µg/mL (≈ 1.63 µM)
Staphylococcus aureus [5]
  MIC: 3.9 µg/mL (≈ 12.7 µM)
Staphylococcus aureus [6]
  MIC: 2 µg/mL (≈ 6.53 µM)
Staphylococcus aureus [7]
  MIC: 3.9 µg/mL (≈ 12.7 µM)
Staphylococcus aureus [8]
  MIC: 2 µg/mL (≈ 6.53 µM)
Staphylococcus aureus [9]
  MIC: 2 µg/mL (≈ 6.53 µM)
Staphylococcus aureus [10]
  MIC: 1 µg/mL (≈ 3.27 µM)
Staphylococcus aureus [11]
  MIC: 3.9 µg/mL (≈ 12.7 µM)
Staphylococcus aureus [12]
  MIC: 3.9 µg/mL (≈ 12.7 µM)
Staphylococcus aureus [13]
  MIC: 2 µg/mL (≈ 6.53 µM)
Staphylococcus aureus [14]
  MIC: 2 µg/mL (≈ 6.53 µM)
Staphylococcus aureus [15]
  MIC: 3.9 µg/mL (≈ 12.7 µM)
Staphylococcus aureus [16]
  MIC: 2 µg/mL (≈ 6.53 µM)
Staphylococcus aureus [17]
  MIC: 2 µg/mL (≈ 6.53 µM)
Staphylococcus aureus [18]
  MIC: 3.9 µg/mL (≈ 12.7 µM)
Staphylococcus aureus [19]
  MIC: 2 µg/mL (≈ 6.53 µM)
Staphylococcus aureus [20]
  MIC: 2 µg/mL (≈ 6.53 µM)
Staphylococcus aureus [21]
  MIC: ≤ 0.25 µg/mL
Staphylococcus aureus [22]
  MIC: 3.9 µg/mL (≈ 12.7 µM)
Staphylococcus aureus [23]
  MIC: 2 µg/mL (≈ 6.53 µM)
Staphylococcus aureus [24]
  MIC: 2 µg/mL (≈ 6.53 µM)
Staphylococcus aureus [25]
  MIC: 3.9 µg/mL (≈ 12.7 µM)
Staphylococcus aureus [26]
  MIC: 3.9 µg/mL (≈ 12.7 µM)
Staphylococcus aureus [27]
  MIC: 3.9 µg/mL (≈ 12.7 µM)
[28]
  MIC: 2 µg/mL (≈ 6.53 µM)
Enterococcus faecalis [29]
  MIC: 15.6 µg/mL (≈ 50.9 µM)
Enterococcus faecium
  MIC: 7.8 µg/mL (≈ 25.5 µM)
Enterococcus
  MIC: 2 µg/mL (≈ 6.53 µM)
Listeria monocytogenes
  MIC: 2 µg/mL (≈ 6.53 µM)
[30]
  MIC: 0.5 µg/mL (≈ 1.63 µM)

## CC(C)Cn1sc2ccccc2c1=O
Staphylococcus aureus [1]
  MIC: 7.8 µg/mL (≈ 37.6 µM)
Staphylococcus aureus [2]
  MIC: 125 µg/mL (≈ 603 µM)
Staphylococcus aureus [3]
  MIC: 15.6 µg/mL (≈ 75.3 µM)
Staphylococcus aureus [4]
  MIC: > 125 µg/mL
Staphylococcus aureus [5]
  MIC: 7.8 µg/mL (≈ 37.6 µM)
Staphylococcus aureus [6]
  MIC: 15.6 µg/mL (≈ 75.3 µM)
Staphylococcus aureus [7]
  MIC: 7.8 µg/mL (≈ 37.6 µM)
Staphylococcus aureus [8]
  MIC: 7.8 µg/mL (≈ 37.6 µM)
Staphylococcus aureus [9]
  MIC: 7.8 µg/mL (≈ 37.6 µM)
Staphylococcus aureus [10]
  MIC: 7.8 µg/mL (≈ 37.6 µM)
Staphylococcus aureus [11]
  MIC: 7.8 µg/mL (≈ 37.6 µM)
Staphylococcus aureus [12]
  MIC: 7.8 µg/mL (≈ 37.6 µM)
Staphylococcus aureus [13]
  MIC: 7.8 µg/mL (≈ 37.6 µM)
Staphylococcus aureus [14]
  MIC: 3.9 µg/mL (≈ 18.8 µM)
Staphylococcus aureus [15]
  MIC: 7.8 µg/mL (≈ 37.6 µM)
Staphylococcus aureus [16]
  MIC: 7.8 µg/mL (≈ 37.6 µM)
Staphylococcus aureus [17]
  MIC: 7.8 µg/mL (≈ 37.6 µM)
Staphylococcus aureus [18]
  MIC: 7.8 µg/mL (≈ 37.6 µM)
Staphylococcus aureus [19]
  MIC: 7.8 µg/mL (≈ 37.6 µM)
Staphylococcus aureus [20]
  MIC: 7.8 µg/mL (≈ 37.6 µM)
Staphylococcus aureus [21]
  MIC: 2 µg/mL (≈ 9.65 µM)
Staphylococcus aureus [22]
  MIC: 7.8 µg/mL (≈ 37.6 µM)
Staphylococcus aureus [23]
  MIC: 7.8 µg/mL (≈ 37.6 µM)
Staphylococcus aureus [24]
  MIC: 7.8 µg/mL (≈ 37.6 µM)
Staphylococcus aureus [31]
  MIC: 7.8 µg/mL (≈ 37.6 µM)
Staphylococcus aureus [25]
  MIC: 7.8 µg/mL (≈ 37.6 µM)
Staphylococcus aureus [26]
  MIC: 7.8 µg/mL (≈ 37.6 µM)
Staphylococcus aureus [27]
  MIC: 7.8 µg/mL (≈ 37.6 µM)
[28]
  MIC: 7.8 µg/mL (≈ 37.6 µM)
Enterococcus faecalis [32]
  MIC: 7.8 µg/mL (≈ 37.6 µM)
Enterococcus faecalis [29]
  MIC: 15.6 µg/mL (≈ 75.3 µM)
Enterococcus faecium
  MIC: 7.8 µg/mL (≈ 37.6 µM)
Enterococcus
  MIC: 3.9 µg/mL (≈ 18.8 µM)
Listeria monocytogenes
  MIC: > 125 µg/mL
[30]
  MIC: 3.9 µg/mL (≈ 18.8 µM)
